Measured values published in ChEMBL document CHEMBL1122008, “Lipophilic 5'-(alkyl phosphate) esters of 1-beta-D-arabinofuranosylcytosine and its N4-acyl and 2,2'-anhydro-3'-O-acyl derivatives as potential prodrugs” (1982).

Key:
Type in all cases: functional
Mus musculus [1] = assay: Antitumor activity against L1210/ara-C leukemia in mice (Percent increase in life span.) at the dose of 200 mg/kg
Procedure, shortened: (§1)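 Same protocol as the L1210 assay, but with 10^5 kinase-deficient L1210/ara-C cells inoculated ip into male B6D2F1J mice (groups of 5–9) on day 0. Treatment begins day 1, qd×5 or q4d(2,6). %ILS = (T/C − 1)×100 using median survival times of treated and control groups. Body weight recorded days 1 and 7.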

Mus musculus [2] = assay: Antitumor activity against L1210 leukemia in mice (Percent increase in life span.) at the dose of 1000 mg/kg
Procedure, shortened: (§2)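 Male B6D2F1J mice, groups of 5–9, inoculated ip with 10^5 L1210 cells on day 0. Dosing starts day 1 on a qd×5 or q4d(2,6) schedule. Vehicles are sterile water, pH 7.4 0.05 M potassium phosphate buffer, or 0.4% Tween 80/0.5% CMC/0.9% benzyl alcohol/0.9% saline. %ILS = (T/C − 1)×100 from median survival. Weights taken days 1 and 7.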

Mus musculus [3] = assay: Antitumor activity against L1210/ara-C leukemia in mice (Average 7-day weight change (%)) at the dose of 200 mg/kg
Procedure, shortened: (§3)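 Male B6D2F1J mice (5–9 per group) were given 10^5 L1210/ara-C cells i.p. on day 0, with treatment from day 1 on qd×5 or q4d(2,6). Vehicles were sterile water, pH 7.4 0.05 M phosphate buffer, or a Tween 80/CMC/benzyl alcohol saline suspension. Weights were taken on days 1 and 7; change is expressed in g/mouse and as a percentage.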

Mus musculus [4] = assay: Antitumor activity against L1210/ara-C leukemia in mice (Average 7-day weight change) at the dose of 500 mg/kg
Procedure, shortened: (§4)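 Male B6D2F1J mice, groups of 5–9, inoculated ip with 10^5 L1210/ara-C cells on day 0. Dosing began day 1 on a qd×5 or q4d(2,6) schedule. Ara-C was given in sterile water, the n-butyl phosphate ester in 0.05 M pH 7.4 potassium phosphate buffer, and others as suspensions in 0.4% Tween 80/0.5% CMC/0.9% benzyl alcohol/0.9% saline. Mice were weighed on days 1 and 7; 7-day change given in g and %.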

Mus musculus [5] = assay: Antitumor activity against L1210 leukemia in mice (Percent increase in life span.) at the dose of 50 mg/kg; procedure, shortened: as §2
Mus musculus [6] = assay: Antitumor activity against L1210/ara-C leukemia in mice (Percent increase in life span.) at the dose of 500 mg/kg; procedure, shortened: as §1
Mus musculus [7] = assay: Antitumor activity against L1210/ara-C leukemia in mice (Average 7-day weight change) at the dose of 200 mg/kg; procedure, shortened: as §3
Mus musculus [8] = assay: Antitumor activity against L1210/ara-C leukemia in mice (Average 7-day weight change (%)) at the dose of 1000 mg/kg; procedure, shortened: as §3
Mus musculus [9] = assay: Antitumor activity against L1210 leukemia in mice (Average 7-day weight change) at the dose of 100 mg/kg
Procedure, shortened: (§5)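 Male B6D2F1J mice, groups of five to nine, inoculated ip with 10^5 L1210 cells on day 0. Drug treatment started day 1 on qd×5 or q4d(2,6) schedule. Vehicles: ara-C in sterile water; the n-butyl phosphate ester in 0.05 M pH 7.4 potassium phosphate buffer; others as suspensions in 0.4% Tween 80/0.5% low-density CMC/0.9% benzyl alcohol/0.9% saline. Mice weighed days 1 and 7; 7-day weight change given as g/mouse and %.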

Mus musculus [10] = assay: Antitumor activity against L1210 leukemia in mice (Average 7-day weight change (%)) at the dose of 50 mg/kg; procedure, shortened: as §5
Mus musculus [11] = assay: Antitumor activity against L1210/ara-C leukemia in mice (Average weight per mouse on day 1.) at the dose of 100 mg/kg; procedure, shortened: as §4
Mus musculus [12] = assay: Antitumor activity against L1210 leukemia in mice (Average 7-day weight change (%)) at the dose of 1000 mg/kg; procedure, shortened: as §5
Mus musculus [13] = assay: Antitumor activity against L1210 leukemia in mice (Average 7-day weight change) at the dose of 50 mg/kg; procedure, shortened: as §5
Mus musculus [14] = assay: Antitumor activity against L1210 leukemia in mice (Average 7-day weight change (%)) at the dose of 500 mg/kg; procedure, shortened: as §5
Mus musculus [15] = assay: Antitumor activity against L1210 leukemia in mice (Percent increase in life span.) at the dose of 100 mg/kg; procedure, shortened: as §2
Mus musculus [16] = assay: Antitumor activity against L1210/ara-C leukemia in mice (Average 7-day weight change) at the dose of 50 mg/kg; procedure, shortened: as §4
Mus musculus [17] = assay: Antitumor activity against L1210 leukemia in mice (Average weight per mouse on day 1.) at the dose of 50 mg/kg
Procedure, shortened: (§6)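 Male B6D2F1J mice (5–9 per group) received 10^5 L1210 cells i.p. on day 0 and drug from day 1, given qd×5 or q4d(2,6). Vehicles were sterile water, 0.05 M potassium phosphate pH 7.4, or 0.4% Tween 80/0.5% CMC/0.9% benzyl alcohol/0.9% saline. Read-out is average body weight per mouse (g) on day 1.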

Mus musculus [18] = assay: Antitumor activity against L1210 leukemia in mice (Average 7-day weight change) at the dose of 250 mg/kg; procedure, shortened: as §5
Mus musculus [19] = assay: Antitumor activity against L1210 leukemia in mice (Average 7-day weight change) at the dose of 1000 mg/kg; procedure, shortened: as §5
Mus musculus [20] = assay: Antitumor activity against L1210/ara-C leukemia in mice (Average 7-day weight change (%)) at the dose of 500 mg/kg; procedure, shortened: as §3
Mus musculus [21] = assay: Antitumor activity against L1210/ara-C leukemia in mice (Average weight per mouse on day 1.) at the dose of 500 mg/kg; procedure, shortened: as §4
Mus musculus [22] = assay: Antitumor activity against L1210 leukemia in mice (Average weight per mouse on day 1.) at the dose of 1000 mg/kg; procedure, shortened: as §6
Mus musculus [23] = assay: Antitumor activity against L1210/ara-C leukemia in mice (Percent increase in life span.) at the dose of 100 mg/kg; procedure, shortened: as §1
Mus musculus [24] = assay: Antitumor activity against L1210/ara-C leukemia in mice (Average 7-day weight change) at the dose of 250 mg/kg; procedure, shortened: as §3
Mus musculus [25] = assay: Antitumor activity against L1210/ara-C leukemia in mice (Average 7-day weight change (%)) at the dose of 250 mg/kg; procedure, shortened: as §3
Mus musculus [26] = assay: Antitumor activity against L1210/ara-C leukemia in mice (Average weight per mouse on day 1.) at the dose of 1000 mg/kg; procedure, shortened: as §4
Mus musculus [27] = assay: Antitumor activity against L1210 leukemia in mice (Average weight per mouse on day 1.) at the dose of 200 mg/kg; procedure, shortened: as §6
Mus musculus [28] = assay: Antitumor activity against L1210/ara-C leukemia in mice (Average 7-day weight change) at the dose of 100 mg/kg; procedure, shortened: as §3
Mus musculus [29] = assay: Antitumor activity against L1210 leukemia in mice (Average weight per mouse on day 1.) at the dose of 100 mg/kg; procedure, shortened: as §6
Mus musculus [30] = assay: Antitumor activity against L1210 leukemia in mice (Percent increase in life span.) at the dose of 200 mg/kg; procedure, shortened: as §2
Mus musculus [31] = assay: Antitumor activity against L1210 leukemia in mice (Average 7-day weight change (%)) at the dose of 200 mg/kg; procedure, shortened: as §5
Mus musculus [32] = assay: Antitumor activity against L1210 leukemia in mice (Average weight per mouse on day 1.) at the dose of 250 mg/kg; procedure, shortened: as §6

`Nc1ccn([C@@H]2O[C@H](CO)[C@@H](O)[C@@H]2O)c(=O)n1` [CYTARABINE] gave an ILS at 200 mg/kg (Mus musculus [1]) of -13%, an ILS at 1000 mg/kg (Mus musculus [2]) of 87% and a Weight change (Mus musculus [3]) of -14%. The Weight change (Mus musculus [4]) was 3.8 g mouse-1, the ILS at 50 mg/kg (Mus musculus [5]) was 75% and the ILS at 500 mg/kg (Mus musculus [6]) was 12%. It also gave a Weight change (Mus musculus [7]) of -3.1 g mouse-1, a Weight change (Mus musculus [8]) of 11% and a Weight change (Mus musculus [9]) of -1 g mouse-1. It also gave a Weight change (Mus musculus [10]) of 0%, an Average weight (Mus musculus [11]) of 24 g mouse-1 and a Weight change (Mus musculus [12]) of 3%. The Weight change (Mus musculus [13]) was 0.2 g mouse-1, the Weight change (Mus musculus [14]) was 2% and the ILS at 100 mg/kg (Mus musculus [15]) was 100%. For the same compound, the Weight change (Mus musculus [16]) was 0.8 g mouse-1, the Average weight (Mus musculus [17]) was 24 g mouse-1 and the Weight change (Mus musculus [18]) was 1.4 g mouse-1. The Weight change (Mus musculus [19]) was 0.8 g mouse-1, the Weight change (Mus musculus [20]) was 19% and the Average weight (Mus musculus [21]) was 20.2 g mouse-1. The Average weight (Mus musculus [22]) was 24 g mouse-1, the ILS at 100 mg/kg (Mus musculus [23]) was -13% and the Weight change (Mus musculus [24]) was 4 g mouse-1. The Weight change (Mus musculus [25]) was 20%, the Average weight (Mus musculus [26]) was 22 g mouse-1 and the Average weight (Mus musculus [27]) was 22.6 g mouse-1. For the same compound, the Weight change (Mus musculus [28]) was -1.1 g mouse-1, the Average weight (Mus musculus [29]) was 22.4 g mouse-1 and the ILS at 200 mg/kg (Mus musculus [30]) was 112%. The Weight change (Mus musculus [31]) was -7% and the Average weight (Mus musculus [32]) was 21.4 g mouse-1.
